From ChEMBL document CHEMBL1157797, “The alternative medicine pawpaw and its acetogenin constituents suppress tumor angiogenesis via the HIF-1/VEGF pathway” (J Nat Prod, 2010) come the findings set out here.

Data set [1] has as its system HUVEC. Nature of the data set: Cytotoxicity against HUVEC cells. The class given is cell-based. The note with it: human.
For data set [2], the system named is T47D. Nature of the data set: Inhibition of normoxic human T47D cells at 0.1 uM by tube formation assay. In kind it is functional, cell-based. An outline of the steps: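 Conditioned media from T47D cells (normoxic, hypoxic, or hypoxic plus treatment) applied to HUVEC on Matrigel. Tube length and branching points quantified in three random fields, expressed as % of the normoxic-cell medium, mean ± SD.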

Data set [3] concerns T47D. Nature of the data set: Inhibition of hypoxia-induced HIF1alpha protein accumulation in nucleus of human T47D cells by Western blot analysis. The class given is functional, cell-based. The method, boiled down: (§1)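 T47D cells exposed to hypoxia (1% O2, 4 h) with or without treatment. Nuclear extracts prepared and probed for HIF-1α and HIF-1β by Western blot.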
(In general: Immunoblotting shows a protein as a band on a membrane.)

The subject of data set [4] is T47D. Kind of data set: Inhibition of mitochondrial respiratory chain complex 1 in human T47D cells assessed as decrease in oxygen consumption. In kind it is functional, cell-based. The method, boiled down:
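Oxygen consumption measured in T47D cells; mean ± SD of three independent experiments. For complex I, cells were permeabilised with digitonin (30 μM) and respiration started with malate plus pyruvate. Follow-up additions: succinate (complex II substrate), antimycin A, and TMPD/ascorbate to test complexes II–IV.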

For data set [5], the system named is DU-145. Kind of data set: Cytotoxicity against human DU145 cells assessed as suppression of cell proliferation under hypoxic condition after 48 hrs relative to control. The class given is functional, cell-based. The method, boiled down:
(§2)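 Four human tumour lines (T47D, MDA-MB-231, PC-3, DU-145) exposed to acetogenins (1 to 100 nM, half-log steps) or crude extract (0.01 to 1 μg/mL, half-log steps) for 48 h, either normoxic (95% air) or hypoxic (1% O2). Proliferation/viability expressed relative to untreated control. Final solvent below 0.5% (v/v).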

The test system of data set [6] is T47D. Kind of data set: Cytotoxicity against human T47D cells assessed as suppression of cell proliferation under hypoxic condition after 48 hrs relative to control. The class given is functional, cell-based. An outline of the steps:
as §2

Data set [7] concerns the target T1, Hypoxia inducible factors; HIF-1-alpha, HIF-2-alpha (Homo sapiens, UniProt Q16665+Q99814). Kind of data set: Inhibition of hypoxia-induced HIF1 activation in human PC3 cells by HRE3-TK-luc reporter assay. Conditions: PC-3, concentration not given here. The class given is cell-based. An outline of the steps:
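HIF-1 activation in PC-3 cells induced by hypoxia (1% O2) and read with the pHRE3-TK-Luc luciferase reporter. Concentration-response, IC50/EC50 derived. Data are means ± SEM, n = 3.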
On the technique in general: In a reporter assay the amount or activity of a reporter protein is the signal.

The subject of data set [8] is PC-3. Kind of data set: Cytotoxicity against human PC3 cells assessed as suppression of cell proliferation under hypoxic condition after 48 hrs relative to control. In kind it is functional, cell-based. The method, boiled down:
as §2

The subject of data set [9] is MDA-MB-231. Nature of the data set: Cytotoxicity against human MDA-MB-231 cells assessed as suppression of cell proliferation under normoxic condition at 100 nM after 6 days relative to control. The class given is functional.
Data set [10] has as its system T47D. Kind of data set: Inhibition of mitochondrial respiratory chain complex 4 in human T47D cells assessed as decrease in oxygen consumption at 0.3 uM. The class given is functional, cell-based. The method, boiled down:
(§3)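 Oxygen consumption measured in T47D cells permeabilized with digitonin (30 μM). Complex I respiration started with malate plus pyruvate. Rotenone was added as complex I blocker, then succinate (complex II substrate). Antimycin A was added to block complex III, then TMPD plus ascorbate (complex IV substrates) to restart respiration. Sample added at 0.3 μM.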

Data set [11] concerns PC-3. Nature of the data set: Cytotoxicity against human PC3 cells assessed as suppression of cell proliferation under normoxic condition at 100 nM after 6 days relative to control. In kind it is functional.
Data set [12] deals with T47D. Kind of data set: Inhibition of hypoxia-induced VEGF protein expression in human T47D cells at 0.03 to 0.1 uM in presence of 1% O2. In kind it is functional, cell-based. The method, boiled down:
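T47D cells exposed to hypoxia with test agent. Secreted VEGF protein in the conditioned medium measured by ELISA and normalised to cellular protein. Mean + SD, n = 3; p values compared with the hypoxia-induced sample.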

The target in data set [13] is T1, Hypoxia inducible factors; HIF-1-alpha, HIF-2-alpha. Nature of the data set: Inhibition of hypoxia-induced HIF1 activation in human T47D cells in presence of 1% O2 by HRE3-TK-luc reporter assay. In kind it is cell-based. An outline of the steps: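 T47D cells carrying the pHRE3-TK-Luc reporter, made hypoxic at 1% O2. HIF-1 activation read as luciferase signal over a concentration range, giving IC50. Data are means ± SEM, n = 3.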

Data set [14] deals with T47D. Nature of the data set: Cytotoxicity against human T47D cells assessed as suppression of cell proliferation under normoxic condition after 48 hrs relative to control. In kind it is functional, cell-based. The method, boiled down: as §2
The test system of data set [15] is MDA-MB-231. Nature of the data set: Cytotoxicity against human MDA-MB-231 cells assessed as suppression of cell proliferation under hypoxic condition after 48 hrs relative to control. In kind it is functional, cell-based. An outline of the steps:
as §2

Data set [16] concerns T47D. Nature of the data set: Inhibition of ATP in human T47D cells under hypoxia for 16 hrs at 0.1 to 0.3 uM. In kind it is functional, cell-based.
Data set [17] has as its system T47D. Nature of the data set: Inhibition of mitochondrial respiratory chain complex 3 in human T47D cells assessed as decrease in oxygen consumption at 0.3 uM. The class given is functional, cell-based. The method, boiled down: as §3
For data set [18], the system named is T47D. Nature of the data set: Inhibition of hypoxia-induced HIF1beta protein accumulation in nucleus of human T47D cells by Western blot analysis. In kind it is functional, cell-based. The method, boiled down: as §1
Data set [19] relates to PC-3. Kind of data set: Cytotoxicity against human PC3 cells assessed as suppression of cell proliferation under normoxic condition after 48 hrs relative to control. In kind it is functional, cell-based. An outline of the steps: as §2
Data set [20] concerns MDA-MB-231. Nature of the data set: Cytotoxicity against human MDA-MB-231 cells assessed as suppression of cell proliferation under normoxic condition after 48 hrs relative to control. The class given is functional, cell-based. The method, boiled down: as §2
Data set [21] concerns T47D. Nature of the data set: Inhibition of hypoxia-induced HIF1beta protein subcellular localization in human T47D cells at 0.3 uM by immunofluorescence based assay. In kind it is functional, cell-based.
The subject of data set [22] is T47D. Kind of data set: Inhibition of hypoxia-induced VEGF mRNA expression in human T47D cells at 0.1 uM in presence of 1% O2 for 16 hrs by RT-PCR. The class given is functional. An outline of the steps:
(§4)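 T47D cells treated under hypoxia (1% O2, 16 h). GLUT-1 or VEGF mRNA measured by quantitative real-time RT-PCR and normalised to 18S rRNA. Reported relative to the normoxic control, mean ± SD, n = 3.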

In data set [23] the target is T1, Hypoxia inducible factors; HIF-1-alpha, HIF-2-alpha. Kind of data set: Inhibition of chemical hypoxia-induced HIF1 activation in human T47D cells in presence of 1, 10-phenanthrolin by HRE3-TK-luc reporter assay. In kind it is cell-based.
In data set [24] the test system is T47D. Kind of data set: Inhibition of mitochondrial respiratory chain complex 2 in human T47D cells assessed as decrease in oxygen consumption at 0.3 uM. The class given is functional, cell-based. The method, boiled down: as §3
Data set [25] relates to T47D. Kind of data set: Inhibition of hypoxia-induced GLUT1 mRNA expression in human T47D cells at 0.1 uM in presence of 1% O2 for 16 hrs by RT-PCR. The class given is functional. An outline of the steps:
as §4

The test system of data set [26] is T47D. Nature of the data set: Inhibition of mitochondrial respiratory chain complex in human T47D cells assessed as decrease in oxygen consumption in presence of TMPD and ascorbate complex 4 substrate. The class given is functional, cell-based. An outline of the steps:
as §3

In data set [27] the test system is T47D. Nature of the data set: Inhibition of mitochondrial respiratory chain complex in human T47D cells assessed as decrease in oxygen consumption in presence of rotenone and succinate complex 1 substrate. In kind it is functional, cell-based. The method, boiled down: as §3
For data set [28], the system named is T47D. Kind of data set: Inhibition of mitochondrial respiratory chain complex in human T47D cells assessed as decrease in oxygen consumption in presence of antimycin A complex 3 inhibitor. The class given is functional, cell-based. An outline of the steps:
as §3

The test system of data set [29] is DU-145. Nature of the data set: Cytotoxicity against human DU145 cells assessed as suppression of cell proliferation under normoxic condition at 100 nM after 6 days relative to control. The class given is functional.
For data set [30], the system named is HUVEC. Kind of data set: Inhibition of VEGF-induced angiogenesis in HUVEC cells at 0.1 uM by tube formation assay. In kind it is functional, cell-based. Conditions: Homo sapiens.
Data set [31] relates to DU-145. Nature of the data set: Cytotoxicity against human DU145 cells assessed as suppression of cell proliferation under normoxic condition after 48 hrs relative to control. The class given is functional, cell-based. An outline of the steps: as §2
Data set [32] relates to T47D. Kind of data set: Cytotoxicity against human T47D cells assessed as suppression of cell proliferation under normoxic condition at 10 nM after 6 days relative to control. The class given is functional.

Calls of active or inactive are those of the source. The rule behind the calls is not given here. Where only a bound is given, the exact number is not on record here.

One may read the inhibition as the share of the control response that was lost under treatment. For orientation: IC50 means the concentration needed to halve the response being measured. `CCCCCCCCCCCC[C@@H](O)[C@H]1CC[C@H]([C@H]2CC[C@H]([C@H](O)CCC(O)CCCCCC(O)CC3=CC(C)OC3=O)O2)O1` (stereo not given in full): the Activity entry is on record as “Non-toxic” in [1]; under 30% in [9]; under 30% in data set [11]; under 30% in data set [29]; 50% in data set [32]. Further, the inhibition entry in data set [2], in [10], in data set [16], in data set [17], in data set [18] and in data set [24] was “inactive” each time. Also, the inhibition result in data set [26], in data set [27] and in data set [28] was “inactive” in each case. Besides, the inhibition result in data set [3] was “Dose-dependent effect”; in data set [4], “Dose-dependent effect”; in data set [7] it was 50%. Further, the outcome in data set [5], in data set [6], in data set [8], in data set [14], in [15] and in data set [19] was inactive. For the same molecule, the result in [20] and in data set [31] was inactive. The inhibition result in data set [12], in [21] and in [30] was “Active” each time. Also, the half-maximal inhibitory concentration (IC50) in [13] is 12 nM; in data set [23], over 1000 nM. Besides, the inhibition at 0.1 µM in [22] worked out at 62%; in data set [25], 80%.
With `CCCCCCCCCCCC[C@@H](O)[C@H]1CC[C@H]([C@H](O)CCCC[C@H](O)CCCCC[C@@H](O)CC2=CC(C)OC2=O)O1` (stereo in doubt; 3), the outcome in data set [5], in [6], in data set [8], in data set [14], in data set [15] and in data set [19] was inactive. Also, the outcome in data set [20] and in [31] was inactive. In [7], the inhibition was 50%. In addition, the inhibition result in [16] was “inactive”.
As for `C=C(C)[C@H]1Cc2c(ccc3c2O[C@@H]2COc4cc(OC)c(OC)cc4[C@@H]2C3=O)O1`, the inhibition entry in data set [4] is “Dose-dependent effect”.
For the molecule `CCCCCCCCCCCC[C@@H](O)[C@H]1CC[C@H]([C@H](O)CCCC[C@H](O)CCCCC[C@@H](O)CC2=CC(C)OC2=O)O1` (stereo in doubt; 2) [ANNONACIN], the Activity result in [1] is given as “Non-toxic”. In addition, the figures for the IC50 in data set [13] and in data set [23] were 13 nM and over 1000 nM, respectively. Besides, the inhibition at 0.1 µM in data set [22] is 64%; in [25], 72%.
Turning to `CCCCCCCCCCCC[C@@H](O)[C@H]1CC[C@H]([C@H](O)CCCC[C@H](O)CCCCC[C@@H](O)CC2=CC(C)OC2=O)O1` (stereo in doubt; 3) [ANNONACIN], the Activity in data set [9] is given as under 30%; in data set [11], under 30%; in data set [29], under 30%; in data set [32] it was 50%. The IC50 in data set [23] was over 1000 nM.
Turning to `CCCCCCCCCCCC[C@@H](O)[C@H]1CC[C@H]([C@H](O)CCCC[C@H](O)CCCCC[C@@H](O)CC2=CC(C)OC2=O)O1` (stereo in doubt; 2), the inhibition result in [2], in [16] and in data set [18] was “inactive” in each case. Further, the figures for the inhibition entry in [3], in data set [4] and in [7] were “Dose-dependent effect”, “Dose-dependent effect” and 50%, respectively. Also, the result in [5], in [6], in data set [8], in data set [14], in data set [15] and in data set [19] was inactive. Moreover, the outcome in [20] and in data set [31] was inactive. For the same molecule, the inhibition entry in data set [12], in data set [21] and in [30] was “Active” throughout.
